The text below walks through data of ChEMBL document CHEMBL1129933, “Tyrosine kinase inhibitors. 6. Structure-activity relationships among N- and 3-substituted 2,2'-diselenobis(1H-indoles) for inhibition of protein tyrosine kinases and comparative in vitro and in vivo studies against selected sulfur congeners” (J Med Chem, 1997).

Test [1] relates to Colon 26. Put plainly: In vivo activity against murine colon 26, net cell kill at 0.75 mg/kg ip dose at 4 hour intervals 3x a day for 9 days. The format is functional, Mus musculus. Particulars: route intraperitoneal. The method, boiled down: (§1)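 Colon 26 was passaged in BALB/c mice; tested in CD2F1 mice (18-22 g, randomized) implanted on day 0 ip with counted cells or sc with fragments. Dosing was ip bolus, daily or q4h ×3 daily, by average cage weight. Vehicle was distilled H2O or 10% DMA in 50 mM lactic acid, pH 4.0. Net cell kill = log tumor-burden reduction between first and last treatments.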

In test [2] the test system is Colon 26. Put plainly: In vivo activity against murine colon 26 tumor, net cell kill at 1.5 mg/kg ip dose for 9 days. The format is functional, Mus musculus. Conditions: route intraperitoneal. The method, boiled down:
as §1

Another test relates to B16. Put plainly: In vivo activity against murine B16 melanoma, percent treated/control tumor mass at 3.0 mg/kg ip dose for 9 days. The format is functional, Mus musculus. Particulars: route intraperitoneal. The method, boiled down: (§2)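 Murine tumours were maintained by serial transplantation (~30 mg fragments every 2 weeks): B16 in C57BL/6 and colon 26 in BALB/c. They were tested in F1 hosts, B6C3F1 for B16 and CD2F1 for colon 26, weighing 18-22 g. Treatment was ip daily or q4h ×3 for 9 days. Weight change was the difference between mean group weights on the last and first treatment days, from life-span assays.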

For test [3], the system named is A-431. Put plainly: In vivo activity against human A431 epidermoid xenograft, net cell kill at 10 mg/kg administered subcutaneously for 9-15 days. Particulars: route subcutaneous. The format is functional. The method, boiled down: (§3)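 Nude mice (NCr nu/nu), 18-22 g, randomized, implanted sc in the right axilla with serially passaged A431 tumor fragments on day 0. Dosing was by ip bolus or continuous sc Alzet miniosmotic pump infusion, by average cage weight. Vehicle was distilled H2O or 10% DMA in 50 mM lactic acid buffer, pH 4.0, depending on compound. Net cell kill = net log reduction in tumor burden between first and last treatments.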

For test [4], the system named is A-431. Put plainly: In vivo activity against human A431 epidermoid xenograft, net cell kill at 9 mg/kg administered subcutaneously for 1-27 days. It is filed as functional. Conditions: route subcutaneous. The method, boiled down: as §3
(In general: A xenograft is tissue or cells of one species grown in another, often human tumour cells in immunodeficient mice.)

The subject of test [5] is A-431. Put plainly: In vivo activity against human A431 epidermoid xenograft, weight change after 9 mg/kg sc dose for 1-27 days. It is filed as functional, organism-based. Also on record: dose 9 mg/kg. The method, boiled down: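 Nude mice (NCr nu/nu, 18-22 g) bearing sc A431 fragments in the right axilla (day 0) received continuous sc infusion from an Alzet miniosmotic pump implanted under ketamine-xylazine. Pumps were removed or replaced under lidocaine-epinephrine for longer therapy, in 7-day and 27-day studies. Daily dose was the maximum deliverable without significant precipitation. Weight change was taken as the maximum treatment-related loss.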

Test [6] concerns Colon 26. Put plainly: In vivo activity against murine colon 26, weight change after 1.5 mg/kg ip dose for 9 days. It is filed as functional, Mus musculus. Particulars: route intraperitoneal. The method, boiled down: as §2
Test [7] deals with Platelet-derived growth factor receptor beta (Mus musculus, UniProt P05622). Put plainly: Inhibition of platelet-derived growth factor receptor (PDGFr) autophosphorylation. It is filed as functional. The method, boiled down:
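Swiss 3T3 fibroblasts were treated 2 h with a range of compound concentrations, then stimulated 5 min with growth factor. Receptor tyrosine phosphorylation was assessed by cell extraction and western blotting.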

The nature of test [8]: Inhibition of DNA synthesis. The format is functional. The method, boiled down: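 Log-phase cells were drug-treated for 2 h, then exposed for 2 h to 1 µM [methyl-3H]thymidine (DNA), [5-3H]uridine (RNA) or (S)-[4,5-3H]leucine (protein), each at 1 µCi/nmol. Cells were trypsinized into ice-cold 15% TCA, and precipitates were collected on glass-fibre filters, washed, and counted by scintillation.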

The test system of another test is M5076. Put plainly: In vivo activity against murine M5076 sarcoma, tumor growth delay (T-C) at 3.0 mg/kg ip dose at 4 hour intervals 3x a day for 9 days. Particulars: route intraperitoneal.
The subject of test [9] is A-431. Put plainly: In vivo activity against human A431 epidermoid xenograft, tumor growth delay (T-C) at 9 mg/kg administered subcutaneously for 1-27 days. Particulars: route subcutaneous.

SMILES strings stand for the structures.

Chain of Platelet-derived growth factor receptor beta (P05622 whole entry): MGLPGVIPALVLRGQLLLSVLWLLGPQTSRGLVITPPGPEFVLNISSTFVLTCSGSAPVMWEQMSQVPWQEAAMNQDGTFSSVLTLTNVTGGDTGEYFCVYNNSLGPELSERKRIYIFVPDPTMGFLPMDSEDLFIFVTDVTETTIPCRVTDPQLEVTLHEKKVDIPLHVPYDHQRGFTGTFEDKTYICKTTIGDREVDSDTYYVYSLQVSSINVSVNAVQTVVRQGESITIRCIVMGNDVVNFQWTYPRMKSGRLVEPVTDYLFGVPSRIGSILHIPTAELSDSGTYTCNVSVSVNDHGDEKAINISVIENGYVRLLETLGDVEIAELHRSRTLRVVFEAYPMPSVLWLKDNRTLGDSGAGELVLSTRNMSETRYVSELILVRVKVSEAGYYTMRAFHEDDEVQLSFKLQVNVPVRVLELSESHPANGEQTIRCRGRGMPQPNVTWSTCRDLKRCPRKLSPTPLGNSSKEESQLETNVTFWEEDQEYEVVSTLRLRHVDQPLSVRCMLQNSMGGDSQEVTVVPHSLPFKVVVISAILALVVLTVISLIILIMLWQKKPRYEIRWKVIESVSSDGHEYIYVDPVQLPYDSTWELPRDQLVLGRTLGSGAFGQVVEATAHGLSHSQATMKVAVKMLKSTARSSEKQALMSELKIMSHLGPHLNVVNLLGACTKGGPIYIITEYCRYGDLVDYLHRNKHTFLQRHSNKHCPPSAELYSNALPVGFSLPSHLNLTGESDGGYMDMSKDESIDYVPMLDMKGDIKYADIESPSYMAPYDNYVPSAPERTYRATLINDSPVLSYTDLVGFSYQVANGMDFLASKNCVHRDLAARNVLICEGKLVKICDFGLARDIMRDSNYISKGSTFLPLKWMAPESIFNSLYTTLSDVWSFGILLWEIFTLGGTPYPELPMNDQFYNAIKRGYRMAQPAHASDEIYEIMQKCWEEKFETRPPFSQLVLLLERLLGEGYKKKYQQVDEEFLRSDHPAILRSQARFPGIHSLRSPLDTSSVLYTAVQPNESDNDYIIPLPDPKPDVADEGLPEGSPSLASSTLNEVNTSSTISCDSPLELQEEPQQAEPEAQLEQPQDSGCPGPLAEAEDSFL

Regarding `NC(Cc1c(SSc2[nH]c3ccccc3c2CC(N)C(=O)NCc2ccccc2)[nH]c2ccccc12)C(=O)NCc1ccccc1` (stereo unspecified), the Net cell kill in the test with Colon 26 [1] is given as -0.2 log10; in the test on Colon 26 [2], -0.3 log10; in the test with A-431 [3] it was -0.2 log10; with A-431 [4] it was -0.6 log10. In addition, the T/C (usually the result in the treated group divided by that in the control group, in per cent) in the test on B16 is recorded as 100%. For the same compound, the figures for the Weight change entry in the test on A-431 [5] and in the test on Colon 26 [6] were “Weight gain” and 1.8 g, respectively. Also, the IC50 (usually the concentration at which inhibition is half-maximal) in test [7] is 6.2 µM; in test [8], 2.5 µM. For the same compound, the T-C turned out to be 0.7 days in the test with M5076 and 1 days in the test with A-431 [9].
